Source: ChEMBL document CHEMBL1255289, “In vitro antifungal activities of isavuconazole (BAL4815), voriconazole, and fluconazole against 1,007 isolates of zygomycete, Candida, Aspergillus, Fusarium, and Scedosporium species” (2008)
≈ marks a conversion by molar mass, not a printed value.

How the values were obtained:
[1] = test system: Aspergillus flavus; experiment: Antifungal activity against Aspergillus flavus isolates by Etest; assay type: functional
How it was run: (§1)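 Etest on RPMI agar with 2% glucose, swab-inoculated with the microdilution spore or yeast suspension taken before its 50-fold dilution. Plates were incubated at 35°C and read at 48 h. The MIC was the ellipse–scale intercept, raised to the next twofold dilution step.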

[2] = test system: Candida albicans; experiment: Antifungal activity against Candida albicans isolates after 48 hrs by CLSI M27-A2 procedure based assay; assay type: functional
How it was run: (§2)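 Candida isolates tested by CLSI M27-A2 broth microdilution at final 0.015–16 µg/ml, or 0.125–128 µg/ml for the comparator azole. Incubation was at 35°C with a visual read at 48 h. MIC-2 was the lowest concentration giving a prominent turbidity drop, about 50% growth inhibition.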

[3] = test system: Syncephalastrum; experiment: Antifungal activity against Syncephalastrum isolates assessed as lowest compound concentration that produced complete inhibition of microbial growth after 24 hrs by CLSI M38-A procedure based assay; assay type: functional
How it was run: (§3)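 Zygomycete isolates subcultured on potato dextrose or Sabouraud agar, then tested by CLSI M38-A broth microdilution. Drugs were serially diluted in plates at final 0.015–16 µg/ml and incubated at 35°C. Plates were read by eye at 24 h. MIC-0 was the lowest concentration giving complete growth inhibition.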

[4] = test system: Fusarium; experiment: Antifungal activity against Fusarium sp. isolates assessed as lowest compound concentration that produced slight growth or approximately 25% of that of growth control after 24 hrs by CLSI M38-A procedure based assay; assay type: functional
[5] = test system: Aspergillus fumigatus; experiment: Antifungal activity against Aspergillus fumigatus isolates by Etest; assay type: functional; how it was run: as §1
[6] = test system: Aspergillus flavus; experiment: Antifungal activity against Aspergillus flavus isolates after 48 hrs by CLSI M38-A procedure based assay; assay type: functional
How it was run: (§4)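 Aspergillus isolates tested by CLSI M38-A broth microdilution at final 0.015–16 µg/ml and 35°C. Plates were read macroscopically at 48 h. The MIC was the lowest concentration producing complete inhibition of growth (MIC-0).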

[7] = test system: Fusarium; experiment: Antifungal activity against Fusarium sp. isolates by Etest; assay type: functional; how it was run: as §1
[8] = test system: Mucor; experiment: Antifungal activity against Mucor isolates assessed as lowest compound concentration that produced slight growth or approximately 25% of that of growth control after 24 hrs by CLSI M38-A procedure based assay; assay type: functional
How it was run: (§5)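 Clinical isolates were kept at –70°C as spore suspensions in sterile water and subcultured on potato dextrose or Sabouraud agar before testing. Broth microdilution used DMSO stocks in trays stored at –70°C, with final drug 0.015–16 µg/ml.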

[9] = test system: Pichia kudriavzevii; experiment: Antifungal activity against Candida krusei isolates after 48 hrs by CLSI M27-A2 procedure based assay; assay type: functional; how it was run: as §2
[10] = test system: Aspergillus terreus; experiment: Antifungal activity against Aspergillus terreus isolates by Etest; assay type: functional; how it was run: as §1
[11] = test system: Cunninghamella; experiment: Antifungal activity against Cunninghamella isolates by Etest; assay type: functional
How it was run: (§6)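 Etest. The spore inoculum used for microdilution, taken before the 50-fold dilution, was swabbed onto RPMI agar with 2% glucose, strips applied, and plates held at 35°C and read at 24 h. The MIC was where the inhibition ellipse met the strip scale, rounded up to the next twofold dilution.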

[12] = test system: Aspergillus sp.; experiment: Antifungal activity against Aspergillus sp. isolates after 48 hrs by CLSI M38-A procedure based assay; assay type: functional; how it was run: as §4
[13] = test system: Mucor; experiment: Antifungal activity against Mucor isolates assessed as lowest compound concentration that produced complete inhibition of microbial growth after 24 hrs by CLSI M38-A procedure based assay; assay type: functional; how it was run: as §3
[14] = test system: Candida; experiment: Antifungal activity against Candida sp. isolates by Etest; assay type: functional; how it was run: as §1
[15] = test system: Lomentospora prolificans; experiment: Antifungal activity against Scedosporium prolificans isolates assessed as lowest compound concentration that produced slight growth or approximately 25% of that of growth control after 24 hrs by CLSI M38-A procedure based assay; assay type: functional
[16] = test system: Lomentospora prolificans; experiment: Antifungal activity against Scedosporium prolificans isolates assessed as lowest compound concentration that produced complete inhibition of microbial growth after 24 hrs by CLSI M38-A procedure based assay; assay type: functional
[17] = test system: Nakaseomyces glabratus; experiment: Antifungal activity against Candida glabrata isolates after 48 hrs by CLSI M27-A2 procedure based assay; assay type: functional; how it was run: as §2
[18] = test system: Candida tropicalis; experiment: Antifungal activity against Candida tropicalis isolates by Etest; assay type: functional; how it was run: as §1
[19] = test system: Absidia; experiment: Antifungal activity against Absidia isolates by Etest; assay type: functional; how it was run: as §6
[20] = test system: Candida parapsilosis; experiment: Antifungal activity against Candida parapsilosis isolates after 48 hrs by CLSI M27-A2 procedure based assay; assay type: functional; how it was run: as §2
[21] = test system: Fusarium; experiment: Antifungal activity against Fusarium sp. isolates assessed as lowest compound concentration that produced complete inhibition of microbial growth by CLSI M38-A procedure based assay
[22] = test system: Syncephalastrum; experiment: Antifungal activity against Syncephalastrum isolates assessed as lowest compound concentration that produced slight growth or approximately 25% of that of growth control after 24 hrs by CLSI M38-A procedure based assay; assay type: functional; how it was run: as §5
[23] = test system: Candida; experiment: Antifungal activity against Candida sp. isolates after 48 hrs by CLSI M27-A2 procedure based assay; assay type: functional
How it was run: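 Candida isolates were stored at –70°C as yeast suspensions and subcultured on potato dextrose or Sabouraud agar before use. Broth microdilution used DMSO drug stocks, with final well concentrations of 0.015–16 or 0.125–128 µg/ml depending on the azole. Plates were incubated at 35°C and read macroscopically at 48 h. MIC-2 was the lowest concentration giving a prominent turbidity decrease (~50% growth inhibition).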

[24] = test system: Aspergillus niger; experiment: Antifungal activity against Aspergillus niger isolates by Etest; assay type: functional; how it was run: as §1
[25] = Lodderomyces parapsilosis, 48 h

## C[C@@H](c1nc(-c2ccc(C#N)cc2)cs1)[C@](O)(Cn1cncn1)c1cc(F)ccc1F [ISAVUCONAZOLE]
[1]
  MIC: 0.016 µg/mL (≈ 0.0366 µM)
  MIC50: 0.38 µg/mL (≈ 0.869 µM)
  MIC90: 0.5 µg/mL (≈ 1.14 µM)
[2]
  MFC50: >16 µg/mL
  MFC90: >16 µg/mL
[2]; Candida albicans, 48 h
  MFC: 0.03 µg/mL (≈ 0.0686 µM)
  MIC50: 0.03 µg/mL (≈ 0.0686 µM)
  MIC90: < 0.015 µg/mL
[3]
  MFC: 1 µg/mL (≈ 2.29 µM)
  MIC: 0.25 µg/mL (≈ 0.571 µM)
[4]
  MIC50: 16 µg/mL (≈ 36.6 µM)
  MIC90: > 16 µg/mL
[5]
  MIC: 0.047 µg/mL (≈ 0.107 µM)
  MIC50: 0.25 µg/mL (≈ 0.571 µM)
  MIC90: 0.5 µg/mL (≈ 1.14 µM)
[6]
  MFC50: 1 µg/mL (≈ 2.29 µM)
  MFC90: 1 µg/mL (≈ 2.29 µM)
[6]; Aspergillus flavus, 48 h
  MFC: 0.5 µg/mL (≈ 1.14 µM)
  MIC50: 1 µg/mL (≈ 2.29 µM)
  MIC90: 1 µg/mL (≈ 2.29 µM)
[7]
  MIC: 0.38 µg/mL (≈ 0.869 µM)
  MIC50: > 32 µg/mL
  MIC90: > 32 µg/mL
[8]
  MIC50: 1 µg/mL (≈ 2.29 µM)
  MIC90: 8 µg/mL (≈ 18.3 µM)
[9]
  MFC: 0.5 µg/mL (≈ 1.14 µM)
  MIC: 0.125 µg/mL (≈ 0.286 µM)
[10]
  MIC50: 0.38 µg/mL (≈ 0.869 µM)
  MIC90: 0.5 µg/mL (≈ 1.14 µM)
[11]
  MIC: 0.38 µg/mL (≈ 0.869 µM)
[12]
  MFC: 0.25 µg/mL (≈ 0.571 µM)
  MIC: 0.25 µg/mL (≈ 0.571 µM)
[13]
  MFC50: 8 µg/mL (≈ 18.3 µM)
  MFC90: >16 µg/mL
[13]; Mucor, 24 h
  MFC: 2 µg/mL (≈ 4.57 µM)
  MIC50: 2 µg/mL (≈ 4.57 µM)
  MIC90: 16 µg/mL (≈ 36.6 µM)
[14]
  MIC: 0.004 µg/mL (≈ 0.00914 µM)
[15]
  MIC: 4 µg/mL (≈ 9.14 µM)
[16]
  MFC50: >16 µg/mL
  MFC90: >16 µg/mL
[16]; Lomentospora prolificans, 24 h
  MFC: > 16 µg/mL
  MIC: > 16 µg/mL
[17]
  MFC50: 16 µg/mL (≈ 36.6 µM)
  MFC90: >16 µg/mL
[17]; Nakaseomyces glabratus, 48 h
  MFC: 0.03 µg/mL (≈ 0.0686 µM)
  MIC50: 0.25 µg/mL (≈ 0.571 µM)
  MIC90: 1 µg/mL (≈ 2.29 µM)
[18]
  MIC: 0.003 µg/mL (≈ 0.00686 µM)
  MIC50: 0.015 µg/mL (≈ 0.0343 µM)
  MIC90: 0.125 µg/mL (≈ 0.286 µM)
[19]
  MIC: 0.25 µg/mL (≈ 0.571 µM)
[20]
  MFC50: 4 µg/mL (≈ 9.14 µM)
  MFC90: 16 µg/mL (≈ 36.6 µM)
[20]; [25]
  MFC: 0.03 µg/mL (≈ 0.0686 µM)
  MIC: < 0.015 µg/mL
  MIC50: < 0.015 µg/mL
  MIC90: 0.03 µg/mL (≈ 0.0686 µM)
[21]
  MFC90: >16 µg/mL
[22]
  MIC: 0.125 µg/mL (≈ 0.286 µM)
[23]
  MFC: 0.003 µg/mL (≈ 0.00686 µM)
  MIC: > 0.015 µg/mL
[24]
  MIC: 0.094 µg/mL (≈ 0.215 µM)
  MIC50: 0.5 µg/mL (≈ 1.14 µM)
